Converted amounts (≈) assume the structure as drawn.

Series [1] can be described thus: Solubility in phosphate-buffered saline (PBS) at pH 7.1. Type of series: physicochemical.
Series [2] relates to L1210. As to the kind of experiment: Antiproliferative activity of compound expressed as concentration that inhibits 50% of growth of L1210 leukemic cell suspension from 24 to 48 hr after compound addition. Type of series: functional, cell-based. The conditions noted are these: Mus musculus. An outline of the steps:
(§1)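 Cells grown in RPMI 1640 with L-glutamine, 10% defined equine serum, 2% Mopes-Hepes buffer (pH 7.40), penicillin and streptomycin. Tested in log phase (0.5 × 10^5–2 × 10^6 cells/mL), in duplicate. Compound given as 10-µL DMSO stock (one ester in ethanol), with solvent-spiked controls.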

The test system of series [3] is L1210. As to the kind of experiment: Percent viability against L1210 leukemic cells 48 hr after compound addition at 100 uM concentration. Type of series: functional, Mus musculus. Put shortly: (§2)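 Leukemia cells in RPMI 1640 with 10% defined equine serum and Mopes-Hepes buffer (pH 7.40). Compound added from DMSO stock. Viable cells scored by trypan blue exclusion 48 h after compound addition.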

Series [4] has as its system L1210. As to the kind of experiment: Percent viability against L1210 leukemic cells at 0 uM. Type of series: functional, Mus musculus.
In series [5] the test system is L1210. As to the kind of experiment: Percent viability against L1210 leukemic cells at 100 uM. Type of series: functional, Mus musculus.
For series [6], the system named is L1210. As to the kind of experiment: Percent viability against L1210 leukemic cells at 200 uM. Type of series: functional, Mus musculus.
The test system of series [7] is L1210. Nature of the series: Percent viability against L1210 leukemic cells at 25 uM. Type of series: functional, Mus musculus.
The subject of series [8] is L1210. Nature of the series: Percent viability against L1210 leukemic cells at 50 uM. The class given is functional, Mus musculus.
Series [9] relates to L1210. Nature of the series: Percent of control growth in L1210 cells by addition of 25 uM compound as […] chelate (FeCl3). The class given is functional, Mus musculus. An outline of the steps:
(§3)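 In L1210 iron-reversal runs, FeCl3 aqueous stock was premixed 1:1 molar with chelator stock until an intense purple colour developed, then added to the cells. Growth was compared with chelator alone, FeCl3 alone and DMSO alone. Cells were counted electronically and growth read 48 h after ligand addition as % of control ± SE.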

Series [10] concerns L1210. As to the kind of experiment: Percent of control growth in L1210 cells by addition of 25 uM of iron-free compound. The class given is functional, Mus musculus. Put shortly:
as §3

In series [11] the test system is P388. Nature of the series: Percent viability against P388 leukemic cells 48 hr after compound addition at 100 uM concentration. The class given is functional, Mus musculus. Put shortly:
as §2

Series [12] can be described thus: Partition ratio in 1-octanol / phosphate-buffered saline system. Type of series: physicochemical. The conditions noted are these: buffer. Put shortly:
(§4)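 Compound film was left by evaporating an alcohol solution under nitrogen. 5 mL each of 1-octanol and PBS (pH 7.1) were added, sealed under nitrogen and agitated 3 h at 27 °C. Each layer was measured by absorbance at 247 nm against Beer's plots (1.25–10 or 3.25–50 μM).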

Series [13] concerns P388. Nature of the series: Antiproliferative activity of compound expressed as concentration that inhibits 50% of growth of P388 leukemic cell suspension from 24 to 48 hr after compound addition. The class given is functional, cell-based. The note with it: Mus musculus. Put shortly:
as §1

The test system of series [14] is L1210. As to the kind of experiment: Percent viability against L1210 leukemic cells 48 hr after compound addition at 100 uM. The class given is functional, Mus musculus. Put shortly:
as §2

Series [15] deals with L1210. Nature of the series: Percent of control growth in L1210 cells by addition of 100 uM compound as […] chelate (FeCl3). The class given is functional, Mus musculus. Put shortly: as §3
The test system of series [16] is L1210. Nature of the series: Percent of control growth in L1210 cells by addition of 100 uM of iron-free compound. The class given is functional, Mus musculus. Put shortly: as §3
Series [17] concerns P388. Nature of the series: Percent viability against P388 leukemic cells 48 hr after compound addition at 100 uM. Type of series: functional, Mus musculus. An outline of the steps: as §2
Series [18] can be described thus: Partition ratio in 1-octanol / phosphate-buffered saline system. Type of series: physicochemical. The conditions noted are these: buffer. An outline of the steps:
as §4

The subject of series [19] is L1210. As to the kind of experiment: Antiproliferative activity of compound expressed as concentration that inhibits 50% of growth of L1210 leukemic cell suspension from 24 to 48 h after compound addition. The class given is functional, cell-based. The conditions noted are these: Mus musculus. Put shortly: as §1
Series [20] deals with L1210. As to the kind of experiment: Percent viability against L1210 leukemic cells 48 hr after compound addition at 35 uM concentration. Type of series: functional, Mus musculus. An outline of the steps:
as §2

For series [21], the system named is L1210. As to the kind of experiment: Percent of control growth in L1210 cells by addition of 5 uM compound as iron(II) chelate (FeCl3). Type of series: functional, Mus musculus. The conditions noted are these: in the assay text read “iron(III) chelate” for “iron(II) chelate”. Put shortly: as §3
In series [22] the test system is L1210. As to the kind of experiment: Percent of control growth in L1210 cells by addition of 5 uM of iron-free compound. Type of series: functional, Mus musculus. Put shortly:
as §3

In series [23] the test system is P388. As to the kind of experiment: Percent viability against P388 leukemic cells 48 hr after compound addition at 25 uM concentration. Type of series: functional, Mus musculus. Put shortly:
as §2

The subject of series [24] is V79 (Cricetulus griseus). Nature of the series: Tritiated thymidine uptake is estimated after incubation of 120 min with compound(50 uM) and the radiolabel.
The test system of series [25] is L1210. As to the kind of experiment: Antiproliferative activity, concentration that inhibits 50% of growth of L1210 leukemic cell suspension from 24 to 48 hr after compound addition. The class given is functional, cell-based. The conditions noted are these: Mus musculus. Put shortly:
as §1

Series [26] has as its system P388. Nature of the series: Antiproliferative activity of compound expressed as concentration that inhibits 50% of growth of P388 leukemic cell suspension from 24 to 48 hr after compound addition; ND= Not defined. The class given is functional, cell-based, Mus musculus. Put shortly:
as §1

In series [27] the test system is P388. Nature of the series: Percent viability against P388 leukemic cells 48 hr after compound addition at 100 uM concentration; ND= Not defined. Type of series: functional, cell-based. The note with it: Mus musculus. Put shortly:
as §2

As a reminder, the solubility is the dissolved amount per volume that the medium holds. A lower solubility goes with little dissolved substance. For orientation: IC50 means the concentration that inhibits the measured activity by half. `CC(=O)N(CCCCNC(=O)C1CSC(c2ccccc2O)=N1)CCCCNC(=O)C1CSC(c2ccccc2O)=N1` (centres undefined): in [1], the concentration in solution (solubility) came to 10 µM (≈ 6.12 µg/mL). The figures for the IC50 in series [2] and in series [13] were 21 µM and 12 µM, respectively. Further, the Viability in series [3] was found to be 95%; in series [4], 99%; in [5] it was 40%; in series [6], 27%; in series [7], 92%; in [8], 100%. For the same compound, the Viability in series [11] is reported as 85%. In addition, the Control of growth is 68% in series [9] and 29% in series [10]. Also, the Ratio in series [12] is on record as above 7.
`COC(=O)C1CSC(c2ccccc2O)=N1` (centres undefined) gave a solubility in series [1] of 50 µM (≈ 11.9 µg/mL). The IC50 was 14 µM in series [2] and 18 µM in [13]. In addition, the Viability in series [14] is on record as 87%; in [4], 99%; in [5], 46%; in [6], 42%; in series [8], 36%; in series [17], 85%. The Control of growth was found to be 98% in series [15] and 4% in [16]. For the same compound, the Ratio in [18] was 11.75.
On to `O=C(O)C1CSC(c2ccccc2O)=N1` (centres undefined), for which, in series [1], the solubility was found to be 75 µM (≈ 16.7 µg/mL). Moreover, the Viability was 92% in series [14]; 94% in [4]; 54% in series [5]; 42% in series [6]; 81% in series [8]; 77% in [17]. In addition, the half-inhibitory concentration (IC50) in series [19] is 25 µM; in series [13] it was 17 µM. The Ratio in series [12] is reported as 0.03.
On to `O=C(NCCCCN(CCCCNC(=O)C1CSC(c2ccccc2O)=N1)Cc1ccccc1)C1CSC(c2ccccc2O)=N1` (centres undefined), for which the concentration in solution in series [1] (solubility) came to 15 µM (≈ 9.9 µg/mL). The IC50 in series [2] came to 3 µM; in [13] it was 1 µM. For the same compound, the Viability in [20] was determined as 6%; in series [4], 87%; in [8] it was 0%; in series [23] it was 15%. The Control of growth in [21] amounted to 21%; in [22], 22%. The Ratio in series [18] came out at 0.96. In addition, the Control in series [24] was 48%.
`NC(=O)NO` [HYDROXYUREA]: the IC50 came to 85 µM in series [2] and 32 µM in series [13]. Further, the Viability in series [3] was determined as 97%; in [11] it was 96%.
As for `CCOC(=N)c1ccccc1O`, the IC50 in series [25] was above 200 µM; in [26], “Not defined”. The Viability was above 99% in series [3] and “Not defined” in series [27].

Values taken from ChEMBL document CHEMBL1124457, “In vitro antiproliferative activity of 4-substituted 2-(2-hydroxyphenyl)thiazolines on murine leukemia cells” (J Med Chem, 1989).
